The structures appear in SMILES notation. pEC50, pIC50, pKi: −log10 of the molar value.

The target in one assay is Protease (Human immunodeficiency virus 1, UniProt Q9YQ12). In words: Inhibition of HIV1 protease using hexapeptide Ac-Thr-Ile-Nle-Nle-Gln-Arg-NH2 as substrate by fluorimetric assay.
Assay [1] deals with Human immunodeficiency virus 1. In words: Antiviral activity against HIV1 […] infected in human MT2 cells by MTT assay. It counts as functional, organism-based. The note with it: Human immunodeficiency virus 1, MT2. The procedure, abridged: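 MT-2 human T-lymphoid cells (2 × 10^3) infected with 100 TCID50 of HIV-1LAI and cultured with inhibitor present. IC50 read out by MTT assay.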

The subject of assay [2] is Human immunodeficiency virus 1. As to the kind of experiment: Antiviral activity against HIV1 MDR/C harboring protease L10I, I15V, K20R, L24I, M36I, M46L, I54V, I62V, L63P, K70Q, V82A, and L89 mutant infected in PHA-PBM cells assessed as inhibition of p24 Gag protein production. It is filed as functional, organism-based. The note with it: Human immunodeficiency virus 1, MDR/C, PBMC. The procedure, abridged:
(§1)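 EC50 measured against each isolate. Assays run in duplicate. Values are means (±1 standard deviation) from two or three independent experiments. Fold-change for each isolate is its EC50 relative to the EC50 for wild-type HIV-1ERS104pre.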

Assay [3] deals with Human immunodeficiency virus 1. In words: Ratio of EC50 for HIV1 MDR/B harboring protease L10I, K14R, L33I, M36I, M46I, F53I, K55R, I62V, L63P, A71V, G73S, V82A, L90M, I93L mutant to EC50 for HIV1 ERS104 harboring wild type protease. It counts as functional. The procedure, abridged:
(§2)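 Fold-change: EC50 against each multidrug-resistant HIV-1 isolate divided by EC50 against wild-type HIV-1ERS104pre. Assays run in duplicate; values are means (±1 standard deviation) from two or three independent experiments.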

For assay [4], the system named is Human immunodeficiency virus 1. As to the kind of experiment: Ratio of EC50 for HIV1 MDR/C harboring protease L10I, I15V, K20R, L24I, M36I, M46L, I54V, I62V, L63P, K70Q, V82A, and L89 mutant to EC50 for HIV1 ERS104 harboring wild type protease. It counts as functional. The procedure, abridged:
as §2

For assay [5], the system named is Human immunodeficiency virus 1. In words: Ratio of EC50 for HIV1 MDR/TM harboring protease L10I, K14R, R41K, M46L, I54V, L63P, A71V, V82A, L90M, I93L mutant to EC50 for HIV1 ERS104 harboring wild type protease. It counts as functional. The procedure, abridged:
as §2

The test system of assay [6] is Human immunodeficiency virus 1. In words: Ratio of EC50 for HIV1 MDR/G harboring protease L10I, V11I, T12E, I15V, L19I, R41K, M46L, L63P, A71T, V82A, and L90M mutant to EC50 for HIV1 ERS104 harboring wild type protease. It is filed as functional. The procedure, abridged:
as §2

Assay [7] has as its system Human immunodeficiency virus 1. As to the kind of experiment: Antiviral activity against HIV1 MDR/G harboring protease L10I, V11I, T12E, I15V, L19I, R41K, M46L, L63P, A71T, V82A, and L90M mutant infected in PHA-PBM cells assessed as inhibition of p24 Gag protein production. It is filed as functional, organism-based. The note with it: Human immunodeficiency virus 1, MDR/G, PBMC. The procedure, abridged:
as §1

For assay [8], the system named is Human immunodeficiency virus 1. In words: Antiviral activity against HIV1 MDR/B harboring protease L10I, K14R, L33I, M36I, M46I, F53I, K55R, I62V, L63P, A71V, G73S, V82A, L90M, I93L mutant infected in PHA-PBM cells assessed as inhibition of p24 Gag protein production. It is filed as functional, organism-based. The note with it: Human immunodeficiency virus 1, MDR/B, PBMC. The procedure, abridged: as §1

For assay [9], the system named is Human immunodeficiency virus 1. As to the kind of experiment: Antiviral activity against wild type HIV1 ERS104 infected in PHA-PBM cells assessed as inhibition of p24 Gag protein production. The note with it: Human immunodeficiency virus 1, ERS104, PBMC. It is filed as functional, organism-based. The method, boiled down: as §1
In assay [10] the test system is Human immunodeficiency virus 1. As to the kind of experiment: Antiviral activity against HIV1 MDR/TM harboring protease L10I, K14R, R41K, M46L, I54V, L63P, A71V, V82A, L90M, I93L mutant infected in PHA-PBM cells assessed as inhibition of p24 Gag protein production. It is filed as functional, organism-based. The note with it: Human immunodeficiency virus 1, MDR/TM, PBMC. The method, boiled down: as §1

Protease, sequence (Q9YQ12 whole entry): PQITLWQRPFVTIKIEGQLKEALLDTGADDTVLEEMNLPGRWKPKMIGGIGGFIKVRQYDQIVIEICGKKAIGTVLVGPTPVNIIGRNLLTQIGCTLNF

Take `COc1ccc(S(=O)(=O)N(CC(C)C)C[C@@H](O)[C@H](Cc2ccccc2)NC(=O)O[C@@H]2C[C@@H]3[C@@H](NS(C)(=O)=O)CO[C@@H]3C2)cc1`: at Protease, the pKi was 9.74. Also, the pIC50 in assay [1] is 7.30.

`COC(=O)N[C@H]1CO[C@@H]2C[C@H](OC(=O)N[C@@H](Cc3ccccc3)[C@H](O)CN(CC(C)C)S(=O)(=O)c3ccc(OC)cc3)C[C@H]12`: the pEC50 in assay [2] is 7.82; in assay [7], 7.70; in [8], 7.74; in assay [9], 8.52; in assay [10], 7.62. Besides, the “Ratio EC50” value in [3] is listed as 6; in assay [4], 5; in assay [5] it was 8; in assay [6], 7. The compound also gave a pKi at Protease of 11.40. Also, the pIC50 in [1] is 8.34.

As for `COc1ccc(S(=O)(=O)N(CC(C)C)C[C@@H](O)[C@H](Cc2ccccc2)NC(=O)O[C@@H]2C[C@@H]3[C@H](NC(C)=O)CO[C@@H]3C2)cc1`, the pKi on Protease is 11.13. This compound showed a pIC50 in assay [1] of 7.60.

At Protease, `COc1ccc(S(=O)(=O)N(CC(C)C)C[C@@H](O)[C@H](Cc2ccccc2)NC(=O)O[C@@H]2C[C@@H]3[C@@H](NC(C)=O)CO[C@@H]3C2)cc1` showed a pKi of 11.12. Besides, in [1], the pIC50 was 7.51.

As to `CC(C)CN(C[C@@H](O)[C@H](Cc1ccccc1)NC(=O)O[C@H]1CO[C@H]2OCC[C@H]21)S(=O)(=O)c1ccc(N)cc1`, the pEC50 in assay [2] is 7.96; in [7], 7.96; in assay [8] it was 7.72; in assay [10], 7.55.

Regarding `COC(=O)N[C@@H]1CO[C@@H]2C[C@H](OC(=O)N[C@@H](Cc3ccccc3)[C@H](O)CN(CC(C)C)S(=O)(=O)c3ccc(OC)cc3)C[C@H]12`, the pEC50 in assay [2] was 7.52; in [7] it was 7.41; in [8], 7.12; in [9], 7.54; in assay [10] it was 7.13. Further, the “Ratio EC50” value is recorded as 3 in assay [3], 1 in assay [4], 3 in assay [5] and 1 in [6]. Moreover, the pIC50 in assay [1] was 8.80.

`COc1ccc(S(=O)(=O)N(CC(C)C)C[C@@H](O)[C@H](Cc2ccccc2)NC(=O)O[C@@H]2C[C@@H]3[C@@H](OC(=O)N(C)C)CO[C@@H]3C2)cc1` showed a pKi on Protease of 10.70. Further, the pIC50 in [1] is 8.33.

`COc1ccc(S(=O)(=O)N(CC(C)C)C[C@@H](O)[C@H](Cc2ccccc2)NC(=O)O[C@@H]2C[C@@H]3[C@H](NS(C)(=O)=O)CO[C@@H]3C2)cc1`: the negative logarithm of the Ki (pKi) on Protease is 10.49. The compound further gave a pIC50 in assay [1] of 7.55.
